Test results reported in ChEMBL document CHEMBL4765447, “Design, synthesis and biological evaluation of diamino substituted cyclobut-3-ene-1,2-dione derivatives for the treatment of drug-resistant tuberculosis” (Eur J Med Chem, 2020).
Values after ≈ are worked out from the molar mass of the structure shown.

What was measured:
[1] = Intrinsic clearance in human hepatocytes at 1 uM measured after 30 mins by LC-MS/MS analysis; type: ADME, cell-based, Hepatocyte; conditions: 0.5 h
In short: (§1)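 Pooled male CD-1 mouse or pooled human hepatocytes, pre-incubated 20 min at 37 °C in CO2. Compound at 1 µM final with 1 million cells/mL. Samples taken at 0 and 30 min, quenched and centrifuged 15 min at 4 °C. Parent compound remaining measured by LC-MS/MS.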

[2] = AUC (0 to infinity) in Balb/c mouse at 5 mg/kg, iv by LC-MS analysis; type: ADME, organism-based; set-up: time infinity, route intravenous, dose 5 mg/kg; conditions: in vivo
In short: (§2)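 Male Balb/c mice (26–27 g), three per route. Single dose of 50 mg/kg p.o. in 0.5% carboxymethyl cellulose (5 mg/mL), or 5 mg/kg i.v. in 10% DMSO/50% PEG400/40% water (1 mg/mL). Blood taken at 5, 15, 30 min, 1, 2, 4, 7 and 24 h. Plasma extracted with acetonitrile (terfenadine internal standard) and quantified by LC-MS/MS in positive ESI. Non-compartmental analysis. F = dose-corrected AUC p.o./i.v.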

[3] = Intrinsic clearance in CD-1 mouse hepatocytes at 1 uM measured after 30 mins by LC-MS/MS analysis; type: ADME, cell-based, Hepatocyte; conditions: 0.5 h; in short: as §1
[4] = MRT (0 to infinity) in Balb/c mouse at 5 mg/kg, iv by LC-MS analysis; type: ADME, organism-based; conditions: in vivo; in short: as §2
[5] = Clearance in Balb/c mouse at 5 mg/kg, iv by LC-MS analysis; type: ADME, organism-based; conditions: in vivo; in short: as §2
[6] = MRT (0 to infinity) in Balb/c mouse at 50 mg/kg, po by LC-MS analysis; type: ADME, organism-based; conditions: in vivo; in short: as §2
[7] = AUC (0 to infinity) in Balb/c mouse at 50 mg/kg, po by LC-MS analysis; type: ADME, organism-based; set-up: route oral, time infinity, dose 50 mg/kg; conditions: in vivo; in short: as §2
[8] = AUC (0 to t) in Balb/c mouse at 5 mg/kg, iv by LC-MS analysis; type: ADME, organism-based; set-up: dose 5 mg/kg; conditions: in vivo; in short: as §2
[9] = Cmax in Balb/c mouse at 50 mg/kg, po by LC-MS analysis; type: ADME, organism-based; set-up: route oral, dose 50 mg/kg; conditions: in vivo; in short: as §2
[10] = Half life in human hepatocytes at 1 uM measured after 30 mins by LC-MS/MS analysis; type: ADME, cell-based, Hepatocyte; in short: as §1
[11] = system: Mycobacterium tuberculosis H37Rv; experiment: Inhibition of ATP synthase in Mycobacterium tuberculosis H37Rv assessed as reduction in bacterial growth incubated for 7 days by microplate alamar blue assay; conditions: time 7.0 day
In short: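 Microplate alamar blue assay. Strains grown to late log phase in 7H9 broth with 0.2% glycerol, 0.05% Tween 80 and 10% ADC, then washed, filtered (8 µm) and frozen. Twofold compound dilutions with 2×10^5 CFU per well at 37 °C. On day 7, Tween 80 and alamar blue added; after 16–24 h, fluorescence read at 530/590 nm. MIC is the lowest concentration giving ≥90% fluorescence reduction versus bacterium-only controls.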

[12] = Oral bioavailability in Balb/c mouse at 50 mg/kg by LC-MS analysis; type: ADME, organism-based; conditions: in vivo; in short: as §2
[13] = Elimination half life in Balb/c mouse at 50 mg/kg, po by LC-MS analysis; type: ADME, organism-based; conditions: in vivo, read-out: beta t1/2 (converted); in short: as §2
[14] = Tmax in Balb/c mouse at 50 mg/kg, po by LC-MS analysis; type: ADME, organism-based; conditions: in vivo; in short: as §2
[15] = Elimination half life in Balb/c mouse at 5 mg/kg, iv by LC-MS analysis; type: ADME, organism-based; conditions: in vivo, read-out: beta t1/2 (converted); in short: as §2
[16] = Half life in CD-1 mouse hepatocytes at 1 uM measured after 30 mins by LC-MS/MS analysis; type: ADME, cell-based, Hepatocyte; in short: as §1
[17] = target: Voltage-gated inwardly rectifying potassium channel KCNH2 (Homo sapiens, UniProt Q12809); experiment: Inhibition of human ERG stably expressed in HEK293 cells by whole-cell manual patch clamp method; type: cell-based
Chain of Voltage-gated inwardly rectifying potassium channel KCNH2 (Q12809 whole entry): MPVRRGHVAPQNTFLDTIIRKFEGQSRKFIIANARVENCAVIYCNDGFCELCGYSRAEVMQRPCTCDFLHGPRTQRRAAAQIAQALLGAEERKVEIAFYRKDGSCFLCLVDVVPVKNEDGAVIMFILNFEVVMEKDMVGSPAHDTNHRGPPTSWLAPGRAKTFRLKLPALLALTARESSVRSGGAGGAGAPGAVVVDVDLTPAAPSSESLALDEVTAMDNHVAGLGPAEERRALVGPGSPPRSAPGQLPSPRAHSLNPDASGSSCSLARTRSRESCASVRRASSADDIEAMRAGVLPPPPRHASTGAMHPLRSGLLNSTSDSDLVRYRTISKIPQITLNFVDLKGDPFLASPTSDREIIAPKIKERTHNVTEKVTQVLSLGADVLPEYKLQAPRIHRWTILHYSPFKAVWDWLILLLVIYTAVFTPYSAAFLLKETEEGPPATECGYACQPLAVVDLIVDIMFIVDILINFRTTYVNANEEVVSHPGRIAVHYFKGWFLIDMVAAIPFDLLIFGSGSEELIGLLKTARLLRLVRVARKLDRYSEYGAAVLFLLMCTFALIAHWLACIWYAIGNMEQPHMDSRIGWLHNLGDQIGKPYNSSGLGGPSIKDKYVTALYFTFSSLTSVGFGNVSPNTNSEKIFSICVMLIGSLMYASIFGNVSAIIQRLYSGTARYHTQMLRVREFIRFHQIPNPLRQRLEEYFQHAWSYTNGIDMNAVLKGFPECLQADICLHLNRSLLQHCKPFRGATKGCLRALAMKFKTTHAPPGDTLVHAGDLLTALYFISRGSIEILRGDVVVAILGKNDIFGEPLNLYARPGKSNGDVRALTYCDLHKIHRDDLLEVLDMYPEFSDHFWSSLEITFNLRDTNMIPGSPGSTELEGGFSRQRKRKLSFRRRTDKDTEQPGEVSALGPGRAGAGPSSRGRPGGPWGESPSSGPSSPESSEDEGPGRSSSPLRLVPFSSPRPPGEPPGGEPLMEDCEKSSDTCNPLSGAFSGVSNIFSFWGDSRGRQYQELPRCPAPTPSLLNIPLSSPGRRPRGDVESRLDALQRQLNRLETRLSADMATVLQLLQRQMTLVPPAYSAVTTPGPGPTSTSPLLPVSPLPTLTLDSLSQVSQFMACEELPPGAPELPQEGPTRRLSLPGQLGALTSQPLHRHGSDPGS

[18] = system: Vero; experiment: Cytotoxicity against African green monkey Vero cells assessed as reduction in cell viability measured after 48 hrs by MTT assay; type: cell-based; conditions: Chlorocebus sabaeus
In short: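 Vero cells grown in RPMI1640 with 10% FBS at 37 °C, 5% CO2, seeded at 4×10^5 cells/mL. Threefold dilutions from 64 to 0.26 µg/mL final, incubated 48 h at 37 °C. Monolayers washed with HBSS, then MTT added for 4 h. Absorbance read at 492 nm.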

[19] = AUC (0 to t) in Balb/c mouse at 50 mg/kg, po by LC-MS analysis; type: ADME, organism-based; set-up: dose 50 mg/kg; conditions: in vivo; in short: as §2

Compound `O=c1c(NCc2ccccn2)c(Nc2ccc3c(c2)OCO3)c1=O` has an intrinsic clearance [1] of under 7.4 µL/min, an AUC(0-inf) [2] of 1670 ng·h/mL and an intrinsic clearance [3] of 40.8 µL/min. It also gave an MRT inf [4] of 16.8 min, a clearance [5] of 51.4 mL/min/kg and an MRT inf [6] of 81.6 min. For the same compound, the AUC(0-inf) [7] was 2200 ng·h/mL, the AUC(0-t) [8] was 1670 ng·h/mL and the Cmax [9] was 1330 ng/mL. The half-life at 1 µM [10] was over 93.2 min, the MIC=>90 [11] was 0.452 µg/mL (≈ 1.4 µM) and the bioavailability [12] was 13.1%. It also gave a half-life [13] of 30.6 min, a Tmax [14] of 49.8 min and a half-life [15] of 19.8 min. For the same compound, the half-life at 1 µM [16] was 17 min, the IC50 [17] was over 30 µM and the IC50 [18] was over 64 µg/mL. The AUC(0-t) [19] was 2200 ng·h/mL.
`Cc1ccc(CNc2c(Nc3ccc(N4CCSCC4)cc3)c(=O)c2=O)nc1` gave an MIC=>90 [11] of over 32 µg/mL.
In the case of `O=C1OCC(c2ccc(N3CCOCC3)cc2)=C1NCc1cccnc1`, the MIC=>90 [11] is reported as over 32 µg/mL.
`O=C1CCCc2cc(Nc3c(NCc4ccccn4)c(=O)c3=O)ccc21` showed an intrinsic clearance [1] of 16.6 µL/min, an intrinsic clearance [3] of 67.2 µL/min and a half-life at 1 µM [10] of 41.9 min. It also gave an MIC=>90 [11] of 0.739 µg/mL (≈ 2.13 µM), a half-life at 1 µM [16] of 10.3 min and an IC50 [18] of over 64 µg/mL.
Compound `O=c1c(NCc2ccccn2)c(Nc2ccc(N3CC[S+]([O-])CC3)cc2)c1=O` has an MIC=>90 [11] of 15.8 µg/mL (≈ 39.9 µM).
With `O=c1c(NCc2ccccn2)c(Nc2ccc(Cl)cc2)c1=O` the MIC=>90 [11] was 7.7 µg/mL (≈ 24.5 µM).
`O=c1c(NCc2ccccn2)c(Nc2cccc(N3CCSCC3)c2)c1=O` gave an MIC=>90 [11] of over 32 µg/mL.
Compound `O=C1OCC(NCc2cccnc2)=C1c1ccc(N2CCOCC2)cc1` has an MIC=>90 [11] of over 32 µg/mL.
With `Cc1cccc(CNc2c(Nc3ccc(N4CCSCC4)cc3)c(=O)c2=O)n1` the MIC=>90 [11] was 3.65 µg/mL (≈ 9.24 µM).
In the case of `Cc1cc(Nc2c(NCc3ccccn3)c(=O)c2=O)ccc1N1CCSCC1`, the intrinsic clearance [1] is reported as 77 µL/min, the intrinsic clearance [3] is reported as 127.8 µL/min and the half-life at 1 µM [10] is reported as 9 min. It also gave an MIC=>90 [11] of 0.496 µg/mL (≈ 1.26 µM), a half-life at 1 µM [16] of 5.4 min and an IC50 [17] of over 10 µM. For the same compound, the IC50 [18] was over 64 µg/mL.
Compound `O=C1CCc2cc(Nc3c(NCc4ccccn4)c(=O)c3=O)ccc21` has an MIC=>90 [11] of 3.46 µg/mL (≈ 10.4 µM) and an IC50 [18] of over 64 µg/mL.
For `O=c1c(NCc2cccnc2)c(Nc2ccc(N3CCSCC3)cc2)c1=O`, the MIC=>90 [11] was over 32 µg/mL.
`O=c1c(NCc2ccccn2)c(Nc2ccc(N3CCOCC3)nc2)c1=O` showed an MIC=>90 [11] of over 32 µg/mL.
For `O=c1c(NCc2ccccn2)c(Nc2ccc3c(c2)CCC3)c1=O`, the intrinsic clearance [1] was 67.1 µL/min, the intrinsic clearance [3] was 62.4 µL/min and the half-life at 1 µM [10] was 10.3 min. It also gave an MIC=>90 [11] of 0.979 µg/mL (≈ 3.07 µM), a half-life at 1 µM [16] of 11.1 min and an IC50 [17] of over 30 µM. For the same compound, the IC50 [18] was over 64 µg/mL.
`O=C1NC(=O)C(c2ccc(N3CCOCC3)cc2)=C1NCc1cccnc1` gave an MIC=>90 [11] of over 32 µg/mL.
`Cc1cc(Nc2c(NCc3ccccn3)c(=O)c2=O)ccc1N1CCOCC1` showed an MIC=>90 [11] of 2.45 µg/mL (≈ 6.48 µM) and an IC50 [18] of over 64 µg/mL.
`O=c1c(NCc2ccccn2)c(Nc2ccc(C(F)(F)F)cc2)c1=O` gave an MIC=>90 [11] of 14.9 µg/mL (≈ 42.9 µM).
For `O=c1c(NCc2ccccn2)c(Nc2ccc(N3CCOCC3)cc2)c1=O`, the intrinsic clearance [1] was under 7.4 µL/min, the intrinsic clearance [3] was under 7.4 µL/min and the half-life at 1 µM [10] was over 93.2 min. It also gave an MIC=>90 [11] of 3.75 µg/mL (≈ 10.3 µM), a half-life at 1 µM [16] of over 93.2 min and an IC50 [17] of over 30 µM. For the same compound, the IC50 [18] was over 64 µg/mL.
`O=c1c(NCc2ccccn2)c(Nc2ccc3sccc3c2)c1=O` gave an MIC=>90 [11] of over 32 µg/mL.
Work on `COc1cccc(Nc2c(NCc3ccccn3)c(=O)c2=O)c1` yielded an MIC=>90 [11] of 6.02 µg/mL (≈ 19.5 µM).
With `O=c1c(NCc2ccccn2)c(Nc2ccc(N3CCSCC3)cc2)c1=O` the intrinsic clearance [1] was 57.2 µL/min, the intrinsic clearance [3] was 55.1 µL/min and the half-life at 1 µM [10] was 12.1 min. The MIC=>90 [11] was 1.54 µg/mL (≈ 4.06 µM), the half-life at 1 µM [16] was 12.6 min and the IC50 [17] was over 30 µM. The IC50 [18] was over 64 µg/mL.
With `O=C1OCC(NCc2ccccn2)=C1c1ccc(N2CCSCC2)cc1` the MIC=>90 [11] was over 32 µg/mL.
